Screens: PubChem BioAssay, The Scripps Research Institute Molecular Screening Center
A selection: hits, their analogues and other compounds. The true share with any hit is near 2.6%.
SIAE primary – blocks human sialic acid acetylesterase; SIAE FP-Rh probe binding, fluorescence polarization; inhibition, % at 9.66 µM; hit rate 0.69% among 370,000; AID 1053197;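 active = inhibition above a cutoff: mean of compounds within the control limits plus 3 SD of those, cut at about 17% in these data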;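 also: 0% = plate median of compound wells and 100% = probe without SIAE protein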
Target sequence (Q9HAT2 whole entry, looked up): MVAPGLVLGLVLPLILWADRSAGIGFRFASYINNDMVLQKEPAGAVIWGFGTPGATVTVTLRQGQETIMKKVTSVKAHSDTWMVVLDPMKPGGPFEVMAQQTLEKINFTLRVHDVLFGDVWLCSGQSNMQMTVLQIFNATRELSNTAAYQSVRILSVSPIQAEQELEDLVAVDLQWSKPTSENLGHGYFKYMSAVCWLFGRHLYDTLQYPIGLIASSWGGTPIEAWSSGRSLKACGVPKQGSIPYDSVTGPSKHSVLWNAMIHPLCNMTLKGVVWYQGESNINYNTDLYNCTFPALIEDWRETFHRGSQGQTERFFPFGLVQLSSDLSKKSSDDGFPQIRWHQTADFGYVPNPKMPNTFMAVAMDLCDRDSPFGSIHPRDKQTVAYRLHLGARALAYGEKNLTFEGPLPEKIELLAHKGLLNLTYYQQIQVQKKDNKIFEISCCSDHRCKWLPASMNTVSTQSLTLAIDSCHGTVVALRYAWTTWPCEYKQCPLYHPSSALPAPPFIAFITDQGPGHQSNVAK
HTRA1 inh – blocks human HTRA1 serine peptidase | Q92743 | recombinant HTRA1, FP-rhodamine activity-based probe, fluorescence polarization | inhibition, % at 5.96 µM | hit rate 0.5% among 340,000; in the data active = inhibition above about 36%;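 also: 0% = enzyme with DMSO and 100% = wells lacking enzyme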
TCR-CD3 inh – inhibitors of human TCR-CD3 interaction. TAMRA-labeled TCR probe fluorescence, biochemical. inhibition, % at 9.4 µM. hit rate 0.37% among 360,000. AID 651800; in the data active = inhibition above about 19%;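 also: recombinant mutant TCR 2C K166C tagged with TAMRA read by polarization; 0% = receptor in buffer alone and 100% = receptor with positive control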
mABHD4 FP – ABHD4 (mouse) inhibition, primary FP screen. Q8VD66. inhibition, % at 8.92 µM. hit rate 0.54% among 370,000. AID 720543. purified mABHD4, FP-Rh probe fluorescence polarization;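 active = inhibition exceeding the mean over every tested compound plus 3 SD, cut at about 30% in these data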;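 also: 0% = plate median of compound wells and 100% = S159A mutant with DMSO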
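Test system: mouse ABHD4 enzyme, wild type. Reagent: FP-Rh fluorescent activity-based probe, added after compound pre-incubation. Timing: pre-incubation 45 min, probe exposure 60 min, at 25 °C. Technique: FP readout, ex 525 nm / em 598 nm. Benchmarks: high control S159A mutant with DMSO, low control median of compound wells.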
PRMT1 FP inh – blocks human protein arginine methyltransferase 1. hit rate 1.3% among 370,000. inhibition, % at 2.79 µM. recombinant PRMT1, activity-based probe fluorescence polarization. AID 652257. Q99873;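 active = inhibition above about 21% made by adding two undisclosed values, limit read from the data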
An asterisk follows results filed as active; . = no result given; ! = not confirmed by another sample.

SMILES	SIAE primary	HTRA1 inh	TCR-CD3 inh	mABHD4 FP	PRMT1 FP inh
O=C(NC1CCCCN(Cc2cccc(Cl)c2)C1=O)c1c(F)cccc1F (stereo not given)	8	.	.	4	0
O=c1c2cc(F)ccc2sn1-c1ccccc1	9	-1	8	20	89*
CC(=O)c1cc(NC(=O)c2ccccc2)c(=O)oc1C	0	-3	3	0	20
CC(=O)Nc1ccc(SCC(=O)c2ccc(Br)s2)cc1	4	-10	3	-2	63*
O=[N+]([O-])c1ccc(SCCc2ccncc2)cc1	-4	3	3	5	24*!
O=C(NCc1ccco1)C1CCCN(S(=O)(=O)c2ccccc2F)C1 (stereo not given)	-2	.	.	2	0
COc1cccc(Nc2ccc(N3CCCCC3)cc2)c1OC	8	17	-10	21	24*
CCOC(=O)C1(Cc2ccccc2)CCN(Cc2ccnc3ccccc23)CC1	2	.	.	-6	6
C/C(CC(=O)N1CCN(C=O)CC1)=N\NC(=O)c1ccc([N+](=O)[O-])cc1	10	5	5	5	4
O=C(CN1CCC(NC(=O)Nc2ccc(Cl)cc2)CC1)Nc1ccc2c(c1)OCCO2	-1	.	.	-3	4
COc1ccc(N=C(NN)c2ccc3ccccc3n2)cc1	-2	-14	-7	3	27*
COc1cc(/C=C2/C(=O)c3cccc([N+](=O)[O-])c3C2=O)c(Br)cc1O	-15	30	-7	46*	62*
COc1ccc(O)c(/C=C2/SC(=S)N(Cc3ccccc3)C2=O)c1	1	-4	-7	-5	23*
CCCCN1CC(=O)N2[C@H](C[C@@]3(C)c4ccccc4N(S(=O)(=O)c4ccccc4)[C@@H]23)C1=O	3	.	.	0	-2
CCc1ccc2[nH]c(=O)c(CN(Cc3ccccc3OC)Cc3nnnn3Cc3ccco3)cc2c1	-10	-67	5	-23	23*
Cc1cccc(N=C2NC(=O)S/C2=C\c2ccco2)c1	1	24	-8	-75	21*
CCn1c(=O)n(CC(=O)N2CCCN(Cc3ccccc3)CC2)c(=O)c2ccccc21	-7	.	.	3	2
O=C1N2Cc3ccccc3C2CS(=O)(=O)N1CCc1ccccc1 (stereo not given)	2	.	.	-2	-2
NNC(=O)C1C(O)CCC2CN3CCc4c([nH]c5ccccc45)C3CC21 (stereo not given)	3	4	-2	3	22*
C=CCNC(=O)N1CCC(c2nc3ccc(Cl)cc3[nH]2)CC1	2	.	.	1	-5
Cc1cc(C)nc(Nc2nc(=O)c3ccccc3s2)n1	7	2	9	5	44*
COc1ccccc1CNC(=O)C(=O)Nc1nccs1	3	-1	2	-2	2
O=C1CC(N2CCN(c3ccccc3Cl)CC2)C(=O)N1c1ccccc1 (stereo not given)	3	-7	-1	0	24*
S=c1[nH]nc(-c2ccc3ccccc3n2)n1-c1ccccc1	2	5	-7	3	23*
COc1ccc(NC(=O)CC2SC(=Nc3ccccc3)NC2=O)cc1 (stereo not given)	-8	-5	-10	4	2
SMILES	SIAE primary	HTRA1 inh	TCR-CD3 inh	mABHD4 FP	PRMT1 FP inh
CCCCCCSc1cccc(-c2nc3ccc(C)cn3c2NCc2ccccc2)c1	5	0	1	26	-1
CC(C)(C)OC(=O)NCc1cc(F)ccc1/C=C/S(=O)(=O)NC1CCCC1	0	.	.	-11	-8
CN1CCN(c2c([N+](=O)[O-])cnc3ccccc23)CC1	7	7	-6	2	-2
CCCCCNC(=O)C(c1ccc(C(F)(F)F)cc1)n1c(=O)c(-c2ccco2)nc2ccccc21 (stereo not given)	-5	.	-4	-25	25*
Fc1ccc(Nc2nnc(C(F)(F)F)s2)cc1Cl	-1	-15	-4	-10	4
CC(=O)/C=C/n1c(=S)oc2ccccc21	6	.	-2	4	23*
